Assay outcomes deposited in PubChem BioAssay by several laboratories.
H69AR inhibit: proliferation blockers of H69AR lung cancer cells, primary screen, cell-based, human, 86K library | AID 598, 2007 | H69AR lung tumor viability, ATP luminescence, 72 h; hits give low values | viability, % at 10 µM | actives 6% (n = 85,000);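 active = viability at or below 40%; inactive = viability above 40%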;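 note: multidrug resistant small cell line overexpressing MRP-1 efflux transporter; 100% = mean luminescence of untreated control wells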
PTEN del growth: growth suppression of PTEN-null HCT116, primary screen, cell-based, CellTiter-Glo; HCT116 PTEN-null viability, 60 h; hits give low values; actives 1.2% (n = 140,000); AID 827, 2007; viability, % at 10 µM;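 active = viability at or below a set limit, 4 SD under the median of all tested compounds, cut at about 3.7% in these data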;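 note: PTEN knockout HCT116 line with beta catenin targeted HCT116 as companion control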
Lung fibro prol: antiproliferative effect on LL 47 fibroblasts – human, LL 47 cells, CellTiter-Glo luminescence, primary screen. LL 47 human lung fibroblast viability, ATP luminescence; hits give low values. AID 719, 2007. viability, % at 10 µM. actives 1.1% (n = 85,000);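 active = viability at or below 50% in the single dose screen; inactive = viability above 50%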;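 note: compound exposure lasted 72 h before the ATP readout; 100% = median luminescence of untreated cell-only wells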
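Test system: LL 47 human lung fibroblasts; Quantity: 1,150 cells/well; Buffer or medium: IMEM plus 15% FBS; Dosing: tenfold compound dosing solution, DMSO at 0.1%; Timing: overnight cell rest, 72 h compound treatment at 37 °C; Detection: ATP-based CellTiter-Glo luminescent readout; Read-out basis: viability percentage against median untreated-cell control; Controls: cell-only wells, no compound.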
Pyk2 oligo antag: antagonists of Pyk2 self-association, primary screen, Q293 cells, FERM NanoBiT luminescence, HTS. AID 1347419, 2020. z-score (the deposit names both 25 µM and 10 µM). actives 0.83% (n = 99,000). hits give low values;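 active = Z-score of -3 or lower, scaled per plate to the spread of control and sample wells; inactive = z-score above -3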;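 note: negative z-score means lost luminescence so less FERM oligomerization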
Target sequence (Q14289 whole entry, looked up): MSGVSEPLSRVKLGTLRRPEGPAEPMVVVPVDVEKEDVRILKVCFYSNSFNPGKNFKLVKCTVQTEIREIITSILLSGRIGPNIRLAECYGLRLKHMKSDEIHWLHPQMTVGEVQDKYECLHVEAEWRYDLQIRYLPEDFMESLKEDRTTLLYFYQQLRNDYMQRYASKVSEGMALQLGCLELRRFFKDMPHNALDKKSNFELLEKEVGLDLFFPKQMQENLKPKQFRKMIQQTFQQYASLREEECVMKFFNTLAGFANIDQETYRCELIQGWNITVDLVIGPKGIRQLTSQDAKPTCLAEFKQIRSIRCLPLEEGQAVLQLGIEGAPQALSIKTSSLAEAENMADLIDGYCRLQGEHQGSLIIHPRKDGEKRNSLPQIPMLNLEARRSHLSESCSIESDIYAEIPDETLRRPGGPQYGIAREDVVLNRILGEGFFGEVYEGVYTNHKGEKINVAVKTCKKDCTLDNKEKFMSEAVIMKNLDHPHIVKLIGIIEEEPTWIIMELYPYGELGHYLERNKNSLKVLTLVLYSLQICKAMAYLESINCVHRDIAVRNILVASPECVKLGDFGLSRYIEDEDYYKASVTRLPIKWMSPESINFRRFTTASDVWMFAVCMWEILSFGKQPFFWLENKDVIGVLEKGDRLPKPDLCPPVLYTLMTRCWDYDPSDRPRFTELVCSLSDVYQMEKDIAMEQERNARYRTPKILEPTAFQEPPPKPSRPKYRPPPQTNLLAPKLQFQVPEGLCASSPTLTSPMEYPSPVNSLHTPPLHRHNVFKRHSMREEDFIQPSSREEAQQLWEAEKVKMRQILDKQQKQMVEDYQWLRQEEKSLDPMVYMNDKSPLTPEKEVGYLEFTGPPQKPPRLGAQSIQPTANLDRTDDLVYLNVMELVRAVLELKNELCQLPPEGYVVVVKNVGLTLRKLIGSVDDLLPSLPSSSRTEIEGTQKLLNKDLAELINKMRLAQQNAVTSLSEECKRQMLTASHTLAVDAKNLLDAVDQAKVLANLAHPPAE
HUVEC inhibit: inhibitors of HUVEC proliferation, primary screen, cell-based, 384-well. CellTiter-Glo luminescence, 72 h; hits give low values. viability, % at 10 µM (by protocol). actives 1.1% (n = 86,000);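 active = viability at or below 30%; inactive = viability above 30%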;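 note: 100% = median luminescence of DMSO-only cell control wells on each plate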
HCT116 bCat-KO: primary screen for growth suppressors in beta-catenin knockout HCT116 cells (colon tumor, human); viability, % at 10 µM; HCT116 beta-catenin knockout viability, CellTiter-Glo, 60 h; hits give low values; actives 1.5% (n = 140,000);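 active = viability at or under a set limit, the compound median less 4 SD, cut at about 6% in these data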;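 note: 0% = Hyamine 1622 control at 20 µM and 100% = untreated cell control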
The depositor's hits bear a star; nt = no result given. The entries come from a sample that favours hits as a whole.

SMILES | H69AR inhibit | PTEN del growth | Lung fibro prol | Pyk2 oligo antag | HUVEC inhibit | HCT116 bCat-KO
CCCC1=C(C(=O)OCC)C(c2ccc(F)cc2)n2ncnc2N1 (stereo not drawn) | nt | 79 | 84 | -1.9 | 113 | 83
Cn1cc(C(=O)c2ccc(Cl)cc2Cl)cc1C(=O)N/N=C(\N)COc1ccccc1 | 33* | 18 | 82 | 0.69 | 86 | 17
COc1ccc(N2CCN(c3nc4c(c(=O)n(C)c(=O)n4C)n3CCCc3ccccc3)CC2)cc1 | 80 | nt | 105 | 0.08 | 96 | nt
O=[N+]([O-])c1c(NCCCO)cc(SCc2ccco2)c2nonc12 | nt | 58 | nt | nt | nt | 10
N#CC(C#N)=c1ccc2c(c1)N1C3=C(CCCC3)CC3CCCCC31N=2 (stereo not drawn) | 18* | 41 | 62 | -0.36 | 68 | 30
NNC(=O)c1cc(Br)cs1 | nt | 104 | nt | nt | nt | 88
O=C(/C=C/c1ccccc1[N+](=O)[O-])Nc1cccnc1 | nt | 92 | nt | nt | nt | 93
O=C(Oc1ccccc1-c1nnco1)c1ccc(Cl)cc1 | 43 | 88 | 34* | -0.28 | 98 | 55
CC(C)(C)C1=CC(=O)C(N2CCOCC2)=CC1=O | nt | 2.0* | nt | nt | nt | 2.0*
Cc1ccc(N2CC(C(=O)Nc3cc(C)on3)CC2=O)cc1 (stereo not drawn) | nt | 87 | nt | -0.3 | nt | 97
CC(C)(O)[C@H](O)COc1c2occc2cc2ccc(=O)oc12 | nt | 100 | nt | nt | nt | 99
Fc1ccc(-c2nc3n(n2)Cc2ccccc2-3)cc1 | 37* | 53 | 73 | -1.4 | 73 | 51
CCOc1ccccc1C1CC(=O)Nc2cc3c(cc21)OCO3 (stereo not drawn) | nt | 18 | nt | -1.2 | nt | 18
COc1ccc(NC(=O)/C(C#N)=C/c2ccc(Br)o2)cc1 | nt | 94 | nt | -0.25 | nt | 87
Cc1sc(NC(=O)CSc2nnc(COc3ccc(Cl)cc3)n2C)c(C#N)c1C | 31* | 85 | 87 | -0.95 | 60 | 77
CN1CCN(c2nc(-c3ccccc3)c3cc(Cl)ccc3n2)CC1 | 39* | 44 | 72 | 0.05 | 49 | 56
N#Cc1ccc(OCC(=O)OCC(=O)Nc2cc(C(F)(F)F)ccc2N2CCOCC2)cc1 | nt | 90 | nt | nt | nt | 91
COCCN1C(=O)N[C@@H](c2ccc(Br)cc2)C(C(C)=O)=C1C | nt | 98 | nt | nt | nt | 100
CN(C)c1ccc(-c2nn3c(C4CCCCC4)nnc3s2)cc1 | 86 | 63 | 97 | -3.6* | 89 | 89
CCOC(=O)/C(=N\Nc1ccccc1)c1csc(Nc2ccc(C)cc2)n1 | 3.3* | 34 | 79 | -1.1 | 25* | 42
Cc1nc(Cl)sc1C(=O)Nc1ccc(Cl)cc1 | nt | 92 | nt | nt | nt | 97
Cc1ccc(N(Cc2ccc(C(=O)NN=C3CCN(C)CC3)cc2)S(C)(=O)=O)cc1C | nt | 99 | nt | nt | nt | 101
CCc1cc2cc(C)ccc2nc1SCC(=O)Nc1cc(C)on1 | 63 | 97 | 93 | -0.48 | 85 | 85
COc1cccc(N2CCN(C(=O)c3[nH]c(C)c(C(C)=O)c3C)CC2)c1 | 21* | 26 | 54 | 0.92 | 44 | 26
CCCCCCOC(=O)Nc1ccc(S(=O)(=O)Nc2cccc([N+](=O)[O-])c2)cc1 | nt | 84 | nt | 0.63 | nt | 80
SMILES | H69AR inhibit | PTEN del growth | Lung fibro prol | Pyk2 oligo antag | HUVEC inhibit | HCT116 bCat-KO
CCN(CC)CC(=O)Nc1ccc2c(c1)Nc1ccccc1CC2 | 4.0* | 31 | 77 | -0.36 | 34 | 31
Cc1cccc(NCc2ccccc2O)n1 | 103 | 94 | 102 | -0.48 | 86 | 101
CCCCOC(=O)CSc1nc2c(c(=O)[nH]c(=O)n2C)n1C/C=C(\C)Cl | 90 | 95 | 105 | -0.53 | 93 | 112
CCCn1c(NC(=O)c2cccc(S(=O)(=O)N3CCCC3)c2)nc2ccccc21 | 17* | 2.0* | 53 | -3.9* | 52 | 2.9*
CCc1nnc(NC(=O)c2c(C)nn(-c3ccccc3)c2Cl)s1 | 96 | nt | 113 | 0.94 | 103 | 101
COc1ccc(-c2c(-c3ccc(O)cc3O)n[nH]c2C)cc1OC | 21* | 32 | 80 | -0.13 | 67 | 41
COc1cccc(C2C=C(c3ccc(OC)cc3OC)Nc3nnnn32)c1 (stereo not drawn) | 15* | 9 | 62 | -1.1 | 64 | 10
COCCN(CCOC)S(=O)(=O)c1ccc(C(=O)Nc2nnc(C)o2)cc1 | nt | 102 | nt | 0.21 | nt | 93
Clc1ccc(C(c2nnnn2C2CCCCC2)N(Cc2cccnc2)Cc2ccco2)cc1 (stereo not drawn) | 36* | 58 | 91 | -0.52 | 97 | 46
CCCn1c(=O)c(C(=O)NNS(=O)(=O)c2ccc(Cl)cc2)c(O)c2ccccc21 | nt | 97 | nt | nt | nt | 94
Cc1nc2c3ccccc3nc(SCC(=O)c3ccc(Cl)cc3)n2n1 | nt | 62 | nt | -0.02 | nt | 66
Brc1cccc(-c2n[nH]c(-c3ccccc3)n2)c1 | 40* | 28 | 94 | -0.68 | 61 | 32
O=C(Nc1ccc2nc(-c3cccnc3)[nH]c2c1)C12CC3CC(CC(C3)C1)C2 | 30* | 35 | 48* | -1.1 | 6.0* | 34
Cc1ccc(Nc2ncccc2C(N)=O)cc1[N+](=O)[O-] | nt | 92 | nt | nt | nt | 94
O=C(NC(=S)NCCN1CCOCC1)c1ccc(Cl)cc1 | nt | 92 | nt | nt | nt | 95
CCOC(=O)C(C)Oc1cccc2c(=O)n(CC(=O)NCc3ccc4c(c3)OCO4)ccc12 (stereo not drawn) | 30* | 7 | 60 | nt | 50 | 8
COc1ccc(NC(=O)CCc2ccccc2)cc1NC(=O)c1ccco1 | 36* | 79 | 98 | -0.89 | 64 | 80
Cn1c(=O)[nH]c(=O)c2c1nc(CN1CCN(c3ccc(F)cc3)CC1)n2CCc1ccccc1 | 77 | 72 | 87 | -0.17 | 80 | 91
Cc1cccc(OCC2=NS(=O)(=O)c3ccccc3N2)c1 | nt | 93 | 102 | 0.6 | 100 | 110
CCOc1cc(NC(=O)c2ccco2)c(OCC)cc1NC(=O)CCc1ccc(OC)cc1 | 33* | nt | 84 | nt | 66 | nt
Clc1ccc2nc(N3CCNCC3)nc(-c3ccccc3)c2c1 | 0.8* | 1.3* | 2.4* | -1.2 | 4.3* | 1.2*
O=Cc1cn(CC(=O)N2CCCc3ccccc32)c2ccccc12 | 35* | 86 | 96 | -0.53 | 93 | 87
O=C(Nc1nc2ccccc2n1CCN1CCCCC1)C1CCCCC1 | 31* | 56 | 87 | -0.56 | 107 | 43
CCOc1cc(-c2noc(N)c2C(=O)OC)cc(OCC)c1OCC | 23* | 73 | 94 | 0.98 | 100 | 75
COc1ccc(C(=O)/C=C2/c3ccccc3CC(C)(C)N2C)cc1OC | nt | 92 | nt | nt | nt | 77
Cc1ccc(-c2nnc3ccc(SCC(=O)N4CCc5ccccc54)nn23)cc1 | 32* | 94 | 85 | nt | 45 | 89
CCc1nn(C(C)C(=O)Nc2cccc(C)c2C)c(=O)c2cc3occc3n12 (stereo not drawn) | nt | 61 | nt | 0.34 | nt | 69
